# Laboratory results reported in ChEMBL document CHEMBL4725473, “A Chemical Probe for the Methyl Transferase PRMT5 with a Novel Binding Mode” (ACS Med Chem Lett, 2020).
# Calls of active or inactive are those of the source. The rule behind the calls is not given here.
# Legend:
# [1] = biological target: T1, PRMT5/MEP50 complex (Homo sapiens, UniProt O14744); experiment: (§1) Inhibition of full-length human N-terminal FLAG-tagged PRMT5/full length N-terminal His6-tagged MEP50 (unknown origin) expressed in baculovirus infected Sf9 insect cells assessed as reduction of S-adenosyl-L-homocysteine formation using human recombinant histone H2A (1 to 130 residues) and S-adenosyl-L-methionine as substrate after 60 mins by rapidfire mass spectrometry analysis
# Procedure, shortened: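 PRMT5–MEP50 complex at 5.0 nM in assay; recombinant human histone H2A as substrate. Read-out is the decrease in SAM→SAH conversion, measured by RapidFire high-throughput mass spectrometry. IC50 reported as mean of n ≥ 2.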
# [2] = biological target: Protein arginine N-methyltransferase 5 (Homo sapiens, UniProt O14744); experiment: Inhibition of PRMT5 in human A549 cells assessed as reduction in arginine dimethylation of SmD1/3 after 48 hrs by Hoechst Stain/ CellMask Deep Red Stain based immunohistochemistry method; assay type: cell-based
# Procedure, shortened: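 A549 cells treated with compound for 48 h (2 days). Symmetric arginine dimethylation of SmD1/3 measured by immunofluorescence microscopy as the nuclear/cytoplasmic intensity ratio, normalized to DMSO control. Concentration–response curves; mean ± SE of at least three replicates (n ≥ 3).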
# [3] = tested on: A549; experiment: Cytotoxicity against human A549 cells assessed as cell viability up to 10 uM incubated for 48 hrs by Hoechst staining based fluorescence microscopic analysis; conditions: a549, 48 h
# [4] = biological target: N-lysine methyltransferase SMYD2 (Homo sapiens) (UniProt Q9NRG4); experiment: Inhibition of recombinant human N-terminal His-tagged SMYD2 (2 to 433 residues) expressed in Escherichia coli using histone H4 as substrate at 10 uM by radiometric HotSpot assay relative to control
# Procedure, shortened: (§2)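 Selectivity panel of 21 purified recombinant human arginine and lysine methyltransferases. Compound tested at a single 10 μM concentration; percent inhibition of each enzyme reported.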
# [5] = biological target: Histone-lysine N-methyltransferase SETD7 (Homo sapiens) (UniProt Q8WTS6); experiment: Inhibition of recombinant human full length C-terminal His-tagged SETD7 expressed in Escherichia coli using core histone as substrate at 10 uM by radiometric HotSpot assay relative to control; procedure, shortened: as §2
# [6] = species on record: Homo sapiens; experiment: Inhibition of recombinant human N-terminal His-tagged MLL1 (3745 to 3969 residues)/human WDR5 (22 to 334)/human RbBP5 (1 to 538)/human Ash2L (2 to 534)/human DPY30 (1 to 99) expressed in Escherichia coli using nucleosome as substrate at 10 uM by radiometric HotSpot assay relative to control; procedure, shortened: as §2
# [7] = biological target: Histone-lysine N-methyltransferase PRDM9 (Homo sapiens) (UniProt Q9NQV7); experiment: Inhibition of recombinant human N-terminal GST-tagged PRDM9 (2 to 414 residues) expressed in baculovirus infected Sf9 cells using histone H3 as substrate at 10 uM by radiometric HotSpot assay relative to control; procedure, shortened: as §2
# [8] = biological target: Protein arginine N-methyltransferase 7 (Homo sapiens) (UniProt Q9NVM4); experiment: Inhibition of recombinant human N-terminal His-tagged full length PRMT7 (2 to 692 residues) expressed in baculovirus system using GST-GAR as substrate at 10 uM by radiometric HotSpot assay relative to control; procedure, shortened: as §2
# [9] = biological target: Histone-lysine N-methyltransferase 2D (Homo sapiens) (UniProt O14686); experiment: Inhibition of recombinant human N- terminal His-tagged MLL2 (5319 to 5537 residues) expressed in Escherichia coli using core histone as substrate at 10 uM by radiometric HotSpot assay relative to control; procedure, shortened: as §2
# [10] = biological target: T1, PRMT5/MEP50 complex; experiment: Binding affinity to N-terminal FLAG-tagged human PRMT5 (1 to 637 residues)/N-terminal thrombin His-tagged MEP50 (2 to 342 residues) expressed in baculovirus infected Sf21 cells by streptavidin coated sensor chip based surface plasmon resonance analysis
# [11] = biological target: Protein arginine N-methyltransferase 8 (Homo sapiens) (UniProt Q9NR22); experiment: Inhibition of recombinant human N-terminal and C-terminal His-tagged PRMT8 (61 to 394 residues) expressed in Escherichia coli using histone H4 as substrate at 10 uM by radiometric HotSpot assay relative to control; procedure, shortened: as §2
# [12] = biological target: Histone-lysine N-methyltransferase KMT5B (Homo sapiens) (UniProt Q4FZB7); experiment: Inhibition of recombinant human N-terminal GST-tagged SUV420H1 (2 to 393 residues ) expressed in baculovirus infected Sf9 cells using core histone as substrate at 10 uM by radiometric HotSpot assay relative to control; procedure, shortened: as §2
# [13] = biological target: N-lysine methyltransferase KMT5A (Homo sapiens) (UniProt Q9NQR1); experiment: Inhibition of recombinant human GST-tagged SETD8 (195 to 352 residues) expressed in Escherichia coli using nucleosome as substrate at 10 uM by radiometric HotSpot assay relative to control; procedure, shortened: as §2
# [14] = species on record: Homo sapiens; experiment: Inhibition of recombinant human N-terminal His-tagged EZH2 (2 to 746)/human recombinant AEBP2 (2 to 517)/human recombinant EED (2 to 441)/human recombinant RbAp48 (2 to 425)/human recombinant SUZ12 (2 to 739) expressed in baculovirus infected insect cells using core histone as substrate at 10 uM by radiometric HotSpot assay relative to control; procedure, shortened: as §2
# [15] = biological target: Protein arginine N-methyltransferase 6 (Homo sapiens) (UniProt Q96LA8); experiment: Inhibition of recombinant human His-tagged PRMT6 (2 to end residues) expressed in Escherichia coli using histone H3 as substrate at 10 uM by radiometric HotSpot assay relative to control; procedure, shortened: as §2
# [16] = biological target: T2, PRMT5/MEP50 complex (Homo sapiens) (UniProt O14744+Q9BQA1); experiment: as §1, with “Competitive inhibition” for “Inhibition”, “using varying concentrations of” for “using”, “80” for “60”
# [17] = biological target: T2, PRMT5/MEP50 complex (Homo sapiens); experiment: as §1, with “Non-competitive inhibition” for “Inhibition”, “and varying concentrations of” for “and”, “80” for “60”
# [18] = biological target: T2, PRMT5/MEP50 complex (Homo sapiens); experiment: Inhibition of recombinat human N-terminal Flag-tagged PRMT5 (2 to 637 residues)/ N-terminal His-tagged MEP50 (2 to 342 residues) (unknown origin) expressed in baculovirus infected Sf9 cells using recombinant human histone H2A (1 to 130 residues) as substrate at 10 uM by radiometric HotSpot assay relative to control; procedure, shortened: as §2
# [19] = biological target: Protein arginine N-methyltransferase 1 (Homo sapiens) (UniProt Q99873); experiment: Inhibition of recombinant human GST-tagged PRMT1 (2 to end residues) expressed in Escherichia coli using histone H4 as substrate at 10 uM by radiometric HotSpot assay relative to control; procedure, shortened: as §2
# [20] = biological target: Histone-lysine N-methyltransferase EHMT2 (Homo sapiens) (UniProt Q96KQ7); experiment: Inhibition of N-terminal GST-fused recombinant human EHMT2 (786 to 1210 residues) expressed in Escherichia coli using histone H3 (1 to 21) as substrate at 10 uM by radiometric HotSpot assay relative to control; procedure, shortened: as §2
# [21] = biological target: Histone-lysine N-methyltransferase SETD2 (Homo sapiens) (UniProt Q9BYW2); experiment: Inhibition of recombinant human N-terminal GST-tagged SETD2 (1433 to 1711 residues) expressed in Escherichia coli using nucleosome as substrate at 10 uM by radiometric HotSpot assay relative to control; procedure, shortened: as §2
# [22] = biological target: Histone-lysine N-methyltransferase SUV39H1 (Homo sapiens) (UniProt O43463); experiment: Inhibition of recombinant human N-terminal fusion protein tagged and C-terminal His-tagged SUV39H1 (44 to 412 residues) expressed in Escherichia coli using nucleosome as substrate at 10 uM by radiometric HotSpot assay relative to control; procedure, shortened: as §2
# [23] = biological target: Histone-lysine N-methyltransferase SETD1B (Homo sapiens) (UniProt Q9UPS6); experiment: Inhibition of recombinant human N- terminal GST-tagged SET1B (1629 to 1923 residues) expressed in Escherichia coli using core histone as substrate at 10 uM by radiometric HotSpot assay relative to control; procedure, shortened: as §2
# [24] = biological target: Histone-lysine N-methyltransferase, H3 lysine-79 specific (Homo sapiens) (UniProt Q8TEK3); experiment: Inhibition of recombinant human N-terminal GST-tagged DOT1L (1 to 416 residues) expressed in Escherichia coli using nucleosome as substrate at 10 uM by radiometric HotSpot assay relative to control; procedure, shortened: as §2
# [25] = biological target: Histone-lysine N-methyltransferase, H3 lysine-36 specific (Homo sapiens) (UniProt Q96L73); experiment: Inhibition of N-terminal His-tagged recombinant human NSD1 (1538 to 2696 residues) expressed in baculovirus infected insect cells using nucleosome as substrate […] uM by radiometric HotSpot assay relative to control; procedure, shortened: as §2
# [26] = biological target: Histone-lysine N-methyltransferase SUV39H2 (Homo sapiens) (UniProt Q9H5I1); experiment: Inhibition of recombinant human C-terminal His-tagged SUV39H2 (48 to 410 residues) expressed in Escherichia coli using nucleosome as substrate at 10 uM by radiometric HotSpot assay relative to control; procedure, shortened: as §2
# [27] = biological target: Protein arginine N-methyltransferase 3 (Homo sapiens) (UniProt O60678); experiment: Inhibition of recombinant human His-tagged PRMT3 (2 to end residues) expressed in Escherichia coli using histone H4 as substrate at 10 uM by radiometric HotSpot assay relative to control; procedure, shortened: as §2
# [28] = biological target: Histone-arginine methyltransferase CARM1 (Homo sapiens) (UniProt Q86X55); experiment: Inhibition of recombinant human FLAG-tagged PRMT4 (2 to end residues) expressed in FreeStyle HEK293-F cells using histone H3 as substrate at 10 uM by radiometric HotSpot assay relative to control; procedure, shortened: as §2
# T1 sequence (O14744 whole entry, the tested form may be a part): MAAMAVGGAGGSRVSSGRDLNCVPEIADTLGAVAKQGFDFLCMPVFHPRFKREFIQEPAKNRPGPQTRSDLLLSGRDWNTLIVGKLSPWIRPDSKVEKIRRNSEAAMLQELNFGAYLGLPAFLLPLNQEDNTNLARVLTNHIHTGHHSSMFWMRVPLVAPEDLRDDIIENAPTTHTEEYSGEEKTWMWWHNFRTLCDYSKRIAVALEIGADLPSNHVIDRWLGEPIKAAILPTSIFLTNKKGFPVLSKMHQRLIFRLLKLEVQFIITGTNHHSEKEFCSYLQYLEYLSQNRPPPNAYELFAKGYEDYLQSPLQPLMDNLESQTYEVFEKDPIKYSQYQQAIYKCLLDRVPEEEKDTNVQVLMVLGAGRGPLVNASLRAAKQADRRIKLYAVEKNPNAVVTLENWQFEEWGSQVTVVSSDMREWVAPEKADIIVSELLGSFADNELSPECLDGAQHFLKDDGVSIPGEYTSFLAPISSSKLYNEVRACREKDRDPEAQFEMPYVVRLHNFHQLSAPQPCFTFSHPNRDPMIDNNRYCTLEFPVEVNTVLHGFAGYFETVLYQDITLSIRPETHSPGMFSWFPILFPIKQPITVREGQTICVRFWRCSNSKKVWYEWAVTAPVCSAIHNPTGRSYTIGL
# T1 sequence (Q9BQA1 whole entry, further chain, the tested form may be a part): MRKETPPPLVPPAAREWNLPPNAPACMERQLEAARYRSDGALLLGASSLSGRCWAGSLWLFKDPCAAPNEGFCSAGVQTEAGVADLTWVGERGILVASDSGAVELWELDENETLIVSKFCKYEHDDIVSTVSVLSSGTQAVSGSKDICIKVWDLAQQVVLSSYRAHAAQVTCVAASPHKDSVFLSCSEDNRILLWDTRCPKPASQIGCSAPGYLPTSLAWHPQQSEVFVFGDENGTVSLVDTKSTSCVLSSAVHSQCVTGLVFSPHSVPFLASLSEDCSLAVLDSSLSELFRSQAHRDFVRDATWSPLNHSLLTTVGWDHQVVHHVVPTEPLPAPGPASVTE
# Chain of Protein arginine N-methyltransferase 5 (O14744 whole entry): as the sequence (O14744 whole entry, the tested form may be a part) above
# Chain of Histone-lysine N-methyltransferase SETD2 (Homo sapiens) (Q9BYW2 whole entry, the tested form may be a part): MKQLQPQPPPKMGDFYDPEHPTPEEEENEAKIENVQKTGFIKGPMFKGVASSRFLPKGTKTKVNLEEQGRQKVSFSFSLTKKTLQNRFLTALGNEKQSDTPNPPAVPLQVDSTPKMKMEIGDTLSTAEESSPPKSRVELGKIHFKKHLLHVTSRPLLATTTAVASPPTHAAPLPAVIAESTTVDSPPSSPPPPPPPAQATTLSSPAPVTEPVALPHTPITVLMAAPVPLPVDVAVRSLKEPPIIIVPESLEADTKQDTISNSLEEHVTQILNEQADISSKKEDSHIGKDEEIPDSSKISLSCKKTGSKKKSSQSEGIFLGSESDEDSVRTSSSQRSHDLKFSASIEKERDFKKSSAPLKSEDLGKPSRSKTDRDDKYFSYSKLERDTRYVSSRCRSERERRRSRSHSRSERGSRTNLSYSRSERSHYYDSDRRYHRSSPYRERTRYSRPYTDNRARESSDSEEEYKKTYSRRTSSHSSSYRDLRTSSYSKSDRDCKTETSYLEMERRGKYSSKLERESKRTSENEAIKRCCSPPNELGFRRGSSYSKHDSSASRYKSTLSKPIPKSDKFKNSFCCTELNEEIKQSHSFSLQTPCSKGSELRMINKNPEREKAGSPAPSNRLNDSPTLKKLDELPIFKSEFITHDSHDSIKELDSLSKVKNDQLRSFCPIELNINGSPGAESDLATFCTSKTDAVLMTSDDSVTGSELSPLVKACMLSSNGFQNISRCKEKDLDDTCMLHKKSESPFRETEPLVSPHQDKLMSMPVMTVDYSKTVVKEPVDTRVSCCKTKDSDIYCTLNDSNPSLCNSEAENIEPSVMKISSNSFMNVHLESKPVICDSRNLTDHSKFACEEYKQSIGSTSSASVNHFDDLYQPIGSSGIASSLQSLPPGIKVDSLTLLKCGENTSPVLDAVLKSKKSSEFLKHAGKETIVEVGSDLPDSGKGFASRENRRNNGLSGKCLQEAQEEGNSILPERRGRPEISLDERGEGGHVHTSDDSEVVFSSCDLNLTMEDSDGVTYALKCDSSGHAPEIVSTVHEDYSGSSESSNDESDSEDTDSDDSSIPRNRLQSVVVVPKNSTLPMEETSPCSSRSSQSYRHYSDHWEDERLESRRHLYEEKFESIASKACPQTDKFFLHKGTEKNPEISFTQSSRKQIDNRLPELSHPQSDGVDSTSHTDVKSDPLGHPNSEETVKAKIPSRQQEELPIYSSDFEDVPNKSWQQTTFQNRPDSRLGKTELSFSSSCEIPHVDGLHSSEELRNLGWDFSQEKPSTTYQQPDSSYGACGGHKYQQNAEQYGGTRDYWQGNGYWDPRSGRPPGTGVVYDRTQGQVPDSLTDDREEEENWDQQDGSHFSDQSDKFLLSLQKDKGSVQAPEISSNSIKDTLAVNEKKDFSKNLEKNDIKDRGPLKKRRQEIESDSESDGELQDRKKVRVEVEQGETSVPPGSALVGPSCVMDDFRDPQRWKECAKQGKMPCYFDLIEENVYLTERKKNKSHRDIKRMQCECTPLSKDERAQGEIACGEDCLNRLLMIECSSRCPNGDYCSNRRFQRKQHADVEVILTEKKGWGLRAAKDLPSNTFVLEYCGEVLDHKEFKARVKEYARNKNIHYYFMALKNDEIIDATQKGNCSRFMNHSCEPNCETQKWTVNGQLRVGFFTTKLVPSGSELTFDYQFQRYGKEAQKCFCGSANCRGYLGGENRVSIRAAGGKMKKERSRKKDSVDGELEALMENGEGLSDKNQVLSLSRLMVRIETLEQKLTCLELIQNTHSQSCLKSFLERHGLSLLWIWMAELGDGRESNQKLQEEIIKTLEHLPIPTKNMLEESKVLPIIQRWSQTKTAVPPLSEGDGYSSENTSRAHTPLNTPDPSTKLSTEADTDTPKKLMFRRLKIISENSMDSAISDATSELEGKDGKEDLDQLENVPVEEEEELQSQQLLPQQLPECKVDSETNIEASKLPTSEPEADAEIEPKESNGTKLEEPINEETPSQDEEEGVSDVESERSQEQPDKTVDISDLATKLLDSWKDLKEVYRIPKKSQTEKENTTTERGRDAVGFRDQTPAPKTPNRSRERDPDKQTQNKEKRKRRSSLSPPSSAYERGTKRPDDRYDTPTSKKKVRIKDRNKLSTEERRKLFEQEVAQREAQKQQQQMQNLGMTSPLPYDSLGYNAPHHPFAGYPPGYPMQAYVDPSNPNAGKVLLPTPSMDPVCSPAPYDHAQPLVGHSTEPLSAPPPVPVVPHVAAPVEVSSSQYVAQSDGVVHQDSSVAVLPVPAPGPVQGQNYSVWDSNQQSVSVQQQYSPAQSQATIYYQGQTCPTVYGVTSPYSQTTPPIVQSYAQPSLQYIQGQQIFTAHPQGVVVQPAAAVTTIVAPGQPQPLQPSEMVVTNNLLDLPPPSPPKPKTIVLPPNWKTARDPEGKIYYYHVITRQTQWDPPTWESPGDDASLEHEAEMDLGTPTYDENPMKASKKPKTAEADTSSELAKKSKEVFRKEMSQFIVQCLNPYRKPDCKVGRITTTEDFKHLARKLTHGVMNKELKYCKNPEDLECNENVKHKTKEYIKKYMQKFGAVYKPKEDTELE
# Chain of Protein arginine N-methyltransferase 7 (Homo sapiens) (Q9NVM4 whole entry, the tested form may be a part): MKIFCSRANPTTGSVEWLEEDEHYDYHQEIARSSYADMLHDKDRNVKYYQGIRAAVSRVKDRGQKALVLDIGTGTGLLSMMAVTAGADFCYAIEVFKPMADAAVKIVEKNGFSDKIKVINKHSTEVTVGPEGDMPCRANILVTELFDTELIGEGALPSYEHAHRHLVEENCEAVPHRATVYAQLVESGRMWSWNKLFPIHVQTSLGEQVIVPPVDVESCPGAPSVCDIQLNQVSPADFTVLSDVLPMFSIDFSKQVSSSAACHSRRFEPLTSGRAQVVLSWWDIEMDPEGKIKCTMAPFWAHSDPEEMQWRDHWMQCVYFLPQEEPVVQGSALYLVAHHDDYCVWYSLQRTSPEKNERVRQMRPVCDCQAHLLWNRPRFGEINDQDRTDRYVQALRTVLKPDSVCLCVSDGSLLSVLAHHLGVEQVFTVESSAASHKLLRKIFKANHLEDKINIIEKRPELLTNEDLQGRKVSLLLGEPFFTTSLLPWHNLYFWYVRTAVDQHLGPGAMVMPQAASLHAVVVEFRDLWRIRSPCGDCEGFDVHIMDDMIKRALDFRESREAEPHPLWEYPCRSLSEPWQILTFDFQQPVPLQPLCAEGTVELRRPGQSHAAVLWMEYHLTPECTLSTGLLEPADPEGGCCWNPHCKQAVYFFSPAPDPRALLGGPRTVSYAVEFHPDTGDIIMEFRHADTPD
# Chain of Protein arginine N-methyltransferase 3 (Homo sapiens) (O60678 2-531 limits assumed): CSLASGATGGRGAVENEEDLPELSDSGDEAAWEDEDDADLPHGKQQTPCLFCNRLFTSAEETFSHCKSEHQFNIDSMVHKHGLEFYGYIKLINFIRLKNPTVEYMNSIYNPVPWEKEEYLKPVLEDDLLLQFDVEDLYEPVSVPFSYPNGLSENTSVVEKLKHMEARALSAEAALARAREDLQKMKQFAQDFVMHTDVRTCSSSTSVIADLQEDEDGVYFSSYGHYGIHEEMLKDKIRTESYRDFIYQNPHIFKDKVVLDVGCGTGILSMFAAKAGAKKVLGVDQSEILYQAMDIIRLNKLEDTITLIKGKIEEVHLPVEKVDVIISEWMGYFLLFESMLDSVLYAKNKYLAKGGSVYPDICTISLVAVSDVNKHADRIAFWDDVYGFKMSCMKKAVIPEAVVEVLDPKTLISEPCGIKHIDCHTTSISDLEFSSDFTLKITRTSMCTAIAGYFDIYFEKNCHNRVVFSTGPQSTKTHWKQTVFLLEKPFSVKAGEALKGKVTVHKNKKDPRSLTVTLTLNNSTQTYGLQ
compound,measurement,setting,value
Nc1ncnc2c1ncn2[C@@H]1O[C@H](CN2CCC3(CCNC3)CC2)[C@@H](O)[C@H]1O,IC50,[1],> 10 µM
Nc1ncnc2c1ncn2[C@@H]1O[C@H](CN2CCC23CNC3)[C@@H](O)[C@H]1O,IC50,[1],5.1 µM
Nc1ncnc2c1ncn2[C@@H]1O[C@H](CN2CCCC23CNC3)[C@@H](O)[C@H]1O,IC50,[1],0.74 µM
Nc1ncnc2c1ncn2[C@@H]1O[C@H](CN2CCCC23CCNCC3)[C@@H](O)[C@H]1O,IC50,[2],2.3 µM
same,IC50,[1],0.052 µM
same,Activity,[3],Non-Toxic
Nc1ncnc2c1ncn2[C@@H]1O[C@H](CN2CCC23CCNCC3)[C@@H](O)[C@H]1O,IC50,[1],0.37 µM
Nc1ncnc2c1ncn2[C@@H]1O[C@H](CN2CCCC23CCNC3)[C@@H](O)[C@H]1O (stereo in doubt; 3a),IC50,[1],3.3 µM
CC(=O)N1CCC2(CCCN2C[C@H]2O[C@@H](n3cnc4c(N)ncnc43)[C@H](O)[C@@H]2O)CC1,IC50,[1],> 10 µM
Nc1ncnc2c1ncn2[C@@H]1O[C@H](CN2CCC3(CCNCC3)CC2)[C@@H](O)[C@H]1O,IC50,[1],> 10 µM
CN1CCC2(CCCN2C[C@H]2O[C@@H](n3ccc4c(N)ncnc43)[C@H](O)[C@@H]2O)CC1,IC50,[2],0.2 µM
same,inhibition,[4],< 25%
same,inhibition,[5],< 25%
same,inhibition,[6],< 25%
same,inhibition,[7],< 25%
same,inhibition,[8],< 25%
same,inhibition,[9],< 25%
same,Kd,[10],0.0076 µM
same,inhibition,[11],< 25%
same,inhibition,[12],< 25%
same,inhibition,[13],< 25%
same,inhibition,[14],< 25%
same,IC50,[1],0.048 µM
same,inhibition,[15],< 25%
same,inhibition,[16],Active
same,inhibition,[17],Active
same,inhibition,[18],> 90%
same,inhibition,[19],< 25%
same,inhibition,[20],< 25%
same,inhibition,[21],< 25%
same,inhibition,[22],< 25%
same,inhibition,[23],< 25%
same,inhibition,[24],< 25%
same,inhibition,[25],< 25%
same,inhibition,[26],< 25%
same,inhibition,[27],< 25%
same,inhibition,[28],< 25%
NCC[C@@H]1CCCN1C[C@H]1O[C@@H](n2cnc3c(N)ncnc32)[C@H](O)[C@@H]1O,IC50,[2],2.4 µM
same,IC50,[1],0.083 µM
Nc1ncnc2c1ncn2[C@@H]1O[C@H](CN2CCCC3(CNC3)C2)[C@@H](O)[C@H]1O,IC50,[1],0.53 µM
Nc1ncnc2c1ncn2[C@@H]1O[C@H](CN2CCCC2)[C@@H](O)[C@H]1O,IC50,[2],> 10 µM
same,IC50,[1],76 µM
Nc1ncnc2c1ncn2[C@@H]1O[C@H](CN2CCC(N)CC2)[C@@H](O)[C@H]1O,IC50,[1],> 10 µM
Nc1ncnc2c1ncn2[C@@H]1O[C@H](CN2CCC3(CCNCC3)C2)[C@@H](O)[C@H]1O,IC50,[1],5.4 µM
Nc1ncnc2c1ccn2[C@@H]1O[C@H](CN2CCCC23CCNCC3)[C@@H](O)[C@H]1O,IC50,[2],0.058 µM
same,IC50,[1],0.0095 µM
same,inhibition,[16],Active
same,inhibition,[17],Active
NCC[C@H]1CCCN1C[C@H]1O[C@@H](n2cnc3c(N)ncnc32)[C@H](O)[C@@H]1O,IC50,[1],0.34 µM
Nc1ncnc2c1ncn2[C@@H]1O[C@H](CN2CCCC23CCCCC3)[C@@H](O)[C@H]1O,IC50,[1],> 10 µM
Nc1ncnc2c1ncn2[C@@H]1O[C@H](CN2CCCC23CCNC3)[C@@H](O)[C@H]1O (stereo in doubt; 3b),IC50,[1],2.7 µM
